Article PMC3162318 (Journal of biomolecular screening, 2011)

Target: T1, TRβ-SRC2-2 interaction (hTRβ LBD, SRC2-2 Texas Red peptide) (Homo sapiens, UniProt P10828)
T1 sequence (P10828 209-461): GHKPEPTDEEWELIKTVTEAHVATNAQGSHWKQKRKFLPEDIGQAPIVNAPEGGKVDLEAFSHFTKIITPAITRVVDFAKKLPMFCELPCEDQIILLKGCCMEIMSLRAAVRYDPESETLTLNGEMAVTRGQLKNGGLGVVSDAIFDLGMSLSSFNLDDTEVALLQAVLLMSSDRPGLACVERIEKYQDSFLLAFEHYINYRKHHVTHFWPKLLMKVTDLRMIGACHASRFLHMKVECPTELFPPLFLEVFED
Assay: TRβ-SRC2-2 fluorescence polarization qHTS
Format: binding
Details: six concentrations up to 92 μM; FP inhibition

| Structure (SMILES) | activity in the qHTS (active/inactive) |
| --- | --- |
| CS(=O)(=O)c1ccc(C(=O)OCC(=O)NC2CCS(=O)(=O)C2)cc1[N+](=O)[O-] (stereo not shown) [MLS000336487-01] | inactive |
| CS(=O)(=O)c1ccc(C(=O)OCC(=O)NC(=O)C2CCCCC2)cc1[N+](=O)[O-] [MLS000517530-01] | active |
| O=C(COC(=O)c1ccncc1)NC(=O)C1CCCCC1 [MLS000565662-01] | loss of the activity |
| CC(=O)c1cccc(NC(=O)COC(=O)c2ccc(S(C)(=O)=O)c([N+](=O)[O-])c2)c1 [MLS000517219-01] | inactive |
| CS(=O)(=O)c1ccc(C(=O)OCC(=O)NC23CC4CC(CC(C4)C2)C3)cc1[N+](=O)[O-] [MLS000389544-01] | active |
| O=C(COC(=O)c1ccc(Cl)cc1O)NC(=O)C1CCCCC1 [MLS000776485-01] | loss of the activity |
| COc1cc(C(=O)OCC(=O)NC(=O)C2CCCCC2)ccc1OC(F)F [MLS000517502-01] | loss of the activity |
| CS(=O)(=O)c1ccc(C(=O)OCc2nnc(-c3ccc(Cl)cc3)o2)cc1[N+](=O)[O-] [MLS001003284-01] | inactive |
| Cc1ccccc1NC(=O)COC(=O)c1ccc(S(C)(=O)=O)c([N+](=O)[O-])c1 [MLS001017631-01] | inactive |
| CS(=O)(=O)c1ccc(C(=O)OCc2nnc(-c3ccccc3)o2)cc1[N+](=O)[O-] [MLS001010708-01] | inactive |
| CC(CCc1ccccc1)NC(=O)COC(=O)c1ccc(S(C)(=O)=O)c([N+](=O)[O-])c1 (stereo not shown) [MLS001003365-01] | active |

Target: T2, TRβ-SRC2-2 interaction (hTRβ LBD, SRC2-2 fluorescein peptide) (Homo sapiens, UniProt P10828)
T2 sequence (P10828 209-461): T1 sequence (P10828 209-461)
Assay: not given
Format: binding
Details: confirmation, independent samples, fluorescein fluoroprobe
How it was run: (§1)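 Talon-purified TRβ (eluted with T3), 0.6 uM, with 20 nM SRC2-2 peptide carrying an N-terminal Texas Red or fluorescein label, in pH 7.4 Tris buffer with 1 µM T3 and 4% DMSO. Test compound was given as 10 three-fold dilutions, top 130 µM, then incubated 3 h at ambient temperature. Polarization was read at 555/632 nm (Texas Red) or 480/535 nm (fluorescein). mP was normalized to DMSO wells with and without TRβ, and concentration-response curves were fitted.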

| Structure (SMILES) | IC50 [µM] |
| --- | --- |
| CN1CC[C@@]2(C)c3cc(O)ccc3N(C)[C@H]2O1 [geneseroline] | > 30 |

Target: T1, TRβ-SRC2-2 interaction (hTRβ LBD, SRC2-2 Texas Red peptide)
Assay: not given
Format: binding
Details: confirmation, independent samples, Texas Red fluoroprobe
How it was run: as §1

| Structure (SMILES) | IC50 [µM] |
| --- | --- |
| CN1CC[C@@]2(C)c3cc(O)ccc3N(C)[C@H]2O1 [geneseroline] | > 30 |
